The subject of assay [1] is Rattus norvegicus. The assay can be described thus: Effective dose for analgetic activity on intracerebroventricular administration in rats using tail flick test; Inactive. Type of assay: functional, organism-based. The essentials:
(§1)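 Rats had cannulae stereotaxically implanted in the lateral ventricle (AP 0.0, L 2.0 from bregma, 3.5 mm below dura) and recovered for 2 weeks. Methanesulfonate salts in artificial rat CSF were injected icv at 10 μL over 30 s, with doses given as total amount. CSF alone served as control. After 0.5 h of acclimation in restraint, the tail was immersed 5 cm in 55 °C water at 5, 10, 15 and 20 min. Withdrawal latency was timed with a 30 s cutoff, averaging three observations. ED50 and 95% confidence limits were derived by Litchfield–Wilcoxon.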
On the technique in general: In hot-plate and tail-flick tests a longer latency is read as antinociception.

For assay [2], the system named is Mus musculus. The assay can be described thus: Effective dose for analgetic activity on subcutaneous administration in mice using Writhing test; Inactive. Format: functional, organism-based. The essentials: (§2)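 Mouse acetic acid writhing assay. Compounds were given as methanesulfonic acid salts, dissolved in deionized water and injected subcutaneously. ED50 values and 95% confidence limits were calculated by the Litchfield–Wilcoxon method.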
A general note: An intraperitoneal irritant provokes the stretching counted in writhing tests.

In assay [3] the target is Opioid receptor (Rattus norvegicus, UniProt P33533+P34975+P33535). Description: Concentration required to inhibit opiate receptor using radioligand [3H]- Etorphine. Type of assay: protein assay.
Assay [4] relates to Mus musculus. The assay can be described thus: Effective dose for analgetic activity on subcutaneous administration in mice using Writhing test. Format: functional. To be noted: sc. The gist of the method: as §2
The test system of assay [5] is Rattus norvegicus. The assay can be described thus: Effective dose for analgetic activity on intracerebroventricular administration in rats using tail flick test. Type of assay: functional. The essentials: as §1
For assay [6], the system named is Mus musculus. The assay can be described thus: Effective dose for analgetic activity on subcutaneous administration in mice using Writhing test; Inactive at 460 uM/kg. Type of assay: functional, organism-based. The gist of the method:
as §2

The test system of assay [7] is Rattus norvegicus. The assay can be described thus: Effective dose for analgetic activity on intracerebroventricular administration in rats using tail flick test; Inactive at 780 nM. Format: functional, organism-based. The essentials: as §1

The source made the active and inactive calls.

In ChEMBL document CHEMBL1123543, “3,7-Diazabicyclane: a new narcotic analgesic” (J Med Chem, 1986) one finds ED50 and IC50 data, which are given here for five compounds.

In the case of `COC(c1ccccc1)C1C2CN(C)CC1CN(C)C2` (stereo not drawn), the ED50 result in assay [1] and in assay [2] was “inactive” throughout. Further, the IC50 in assay [3] is 7.2 µM.
`COC(c1cccc(O)c1)C1C2CN(C)CC1CN(C)C2` (stereo not drawn): in assay [4], the ED50 was 0.56 µmol/kg. Besides, the IC50 in assay [3] worked out at 2.3 µM.
Consider `CN1CC[C@]23c4c5ccc(O)c4O[C@H]2[C@@H](O)C=C[C@H]3[C@H]1C5` [MORPHINE], for which the ED50 in assay [5] stood at 0.023 µM; in assay [4], 3 µmol/kg.
For the compound `CCC(=O)OC(c1ccccc1)C1C2CN(C)CC1CN(C)C2` (stereo not drawn), the ED50 entry in assay [6] and in assay [7] was “inactive” each time. In assay [3], this compound displayed an IC50 of 7.6 µM.
In the case of `CCC(=O)OC(c1cccc(O)c1)C1C2CN(C)CC1CN(C)C2` (stereo not drawn), the ED50 was 0.025 µM in assay [5] and 0.85 µmol/kg in assay [4]. In assay [3], this compound returned an IC50 of 0.53 µM.

By IC50 is commonly meant the concentration needed to halve the response being measured.
